Laboratory results from ChEMBL document CHEMBL4152256, “Structure-activity relationship of new antimalarial 1-aryl-3-susbtituted propanol derivatives: Synthesis, preliminary toxicity profiling, parasite life cycle stage studies, target exploration, and targeted delivery” (Eur J Med Chem, 2018).
The source made the active and inactive calls. No cut-off for these calls is given here.

What was measured:
Plasmodium falciparum [1] = assay: Antiplasmodial activity against multidrug-resistant Plasmodium falciparum C235 after 72 hrs by MSF assay; format: functional, organism-based; conditions: C235, 72 h
How it was run: (§1)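 D6 and C235 strains from the Walter Reed Army Institute of Research were tested by the Malaria SYBR Green-I fluorescence assay.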

Plasmodium falciparum [2] = assay: Antiplasmodial activity against Plasmodium falciparum D6 after 72 hrs by MSF assay; format: functional, organism-based; conditions: D6, 72 h; how it was run: as §1
[3] = Genotoxicity in Salmonella typhimurium TA1535 harboring pSK1002 assessed as survival at 0.25 mg/ml in absence of Sprague-Dawley rat liver S9 fraction after by SOS/umu assay relative to control; format: toxicity, organism-based; conditions: salmonella enterica subsp. enterica serovar typhimurium, read-out: Survival
[4] = Genotoxicity in Salmonella typhimurium TA1535 harboring pSK1002 assessed as umu gene induction at 0.25 mg/ml in absence of Sprague-Dawley rat liver S9 fraction after by SOS/umu assay relative to control; format: toxicity, organism-based; conditions: salmonella enterica subsp. enterica serovar typhimurium, read-out: FC
[5] = Genotoxicity in Salmonella typhimurium TA1535 harboring pSK1002 assessed as survival at 0.25 mg/ml in presence of Sprague-Dawley rat liver S9 fraction after by SOS/umu assay relative to control; format: toxicity, organism-based; conditions: salmonella enterica subsp. enterica serovar typhimurium, read-out: Survival
[6] = Genotoxicity in Salmonella typhimurium TA1535 harboring pSK1002 assessed as umu gene induction at 0.25 mg/ml in presence of Sprague-Dawley rat liver S9 fraction after by SOS/umu assay relative to control; format: toxicity, organism-based; conditions: salmonella enterica subsp. enterica serovar typhimurium, read-out: FC
[7] = Genotoxicity in Salmonella typhimurium TA1535 harboring pSK1002 assessed as survival at 0.031 mg/ml in absence of Sprague-Dawley rat liver S9 fraction after by SOS/umu assay relative to control; format: toxicity, organism-based; conditions: salmonella enterica subsp. enterica serovar typhimurium, read-out: Survival
[8] = Genotoxicity in Salmonella typhimurium TA1535 harboring pSK1002 assessed as survival at 0.016 mg/ml in absence of Sprague-Dawley rat liver S9 fraction after by SOS/umu assay relative to control; format: toxicity, organism-based; conditions: salmonella enterica subsp. enterica serovar typhimurium, read-out: Survival
[9] = Genotoxicity in Salmonella typhimurium TA1535 harboring pSK1002 assessed as survival at 0.016 mg/ml in presence of Sprague-Dawley rat liver S9 fraction after by SOS/umu assay relative to control; format: toxicity, organism-based; conditions: salmonella enterica subsp. enterica serovar typhimurium, read-out: Survival
[10] = Genotoxicity in Salmonella typhimurium TA1535 harboring pSK1002 assessed as survival at 0.004 mg/ml in presence of Sprague-Dawley rat liver S9 fraction after by SOS/umu assay relative to control; format: toxicity, organism-based; conditions: salmonella enterica subsp. enterica serovar typhimurium, read-out: Survival
[11] = Genotoxicity in Salmonella typhimurium TA1535 harboring pSK1002 assessed as umu gene induction at 0.004 mg/ml in presence of Sprague-Dawley rat liver S9 fraction after by SOS/umu assay relative to control; format: toxicity, organism-based; conditions: salmonella enterica subsp. enterica serovar typhimurium, read-out: FC
[12] = Genotoxicity in Salmonella typhimurium TA1535 harboring pSK1002 assessed as survival at 0.002 mg/ml in presence of Sprague-Dawley rat liver S9 fraction after by SOS/umu assay relative to control; format: toxicity, organism-based; conditions: salmonella enterica subsp. enterica serovar typhimurium, read-out: Survival
[13] = Genotoxicity in Salmonella typhimurium TA1535 harboring pSK1002 assessed as survival at 0.001 mg/ml in absence of Sprague-Dawley rat liver S9 fraction after by SOS/umu assay relative to control; format: toxicity, organism-based; conditions: salmonella enterica subsp. enterica serovar typhimurium, read-out: Survival
Plasmodium berghei [14] = assay: Antiplasmodial activity against Plasmodium berghei ANKA infected in mouse assessed as inhibition of parasitemia at 50 mg/kg/day, po for 4 consecutive days starting from 2 hrs post infection by MSF assay relative to control; format: functional
How it was run: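 Swiss male mice (20 ± 2 g) infected ip with 10^7 P. berghei ANKA parasitized cells (day 0). Five per group dosed orally 2 h after infection and daily on days 0–3. Test compounds at 50 mg/kg/day in water:DMSO; chloroquine diphosphate at 3 mg/kg/day; vehicle controls. Parasitemia measured on day 4 by MSF assay; survival checked daily.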

Plasmodium berghei [15] = assay: Antiplasmodial activity against Plasmodium berghei ANKA infected in mouse assessed as mouse survival time at 50 mg/kg/day, po for 4 consecutive days starting from 2 hrs post infection by MSF assay; format: functional
How it was run: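 Swiss male mice (20 ± 2 g) infected i.p. with 10^7 P. berghei ANKA parasitized cells in 0.1 mL 0.9% saline (day 0). Oral dosing began 2 h post-infection and continued daily on days 0–3, five mice per batch. Test drugs were given at 50 mg/kg/day in water:DMSO and chloroquine diphosphate at 3 mg/kg/day; a vehicle control was included. Survival was checked daily, and parasitemia was read on day 4 by modified MSF assay.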

Plasmodium berghei [16] = assay: Antiplasmodial activity against GFP-fused Plasmodium berghei sporozoites infected in human HepG2A16 cells treated simultaneously with infection by fluorescence microscopic analysis; format: functional, organism-based
How it was run: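 HepG2-A16 cells (3 × 10^4/well, collagen-coated) infected with PbGFP sporozoites (5 × 10^3 to 1 × 10^4/well) and treated at the same time. Top concentration 10 µg/mL in DMEM, seven serial dilutions. Medium and compound renewed at 3 h and every 24 h. After 40 h at 37 °C: methanol fixation, anti-Plasmodium Hsp70 immunolabeling, Alexa 594 secondary, DAPI; high-content imaging.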

Plasmodium falciparum [17] = assay: Binding affinity to Plasmodium falciparum GRP94 nucleotide binding domain by SPR analysis
How it was run: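 Purified PfHsp90 and PfGRP94 nucleotide-binding domains were amine-coupled to a CM5 chip (3000 and 7000 RU, respectively), with a blank reference surface. Seven compound concentrations (0.4 nM–1 mM) were injected in triplicate at 30 µL/min, 25 °C, in random order. Running buffer: 10 mM HEPES pH 7.4, 150 mM NaCl, 0.005% P20, 1% DMSO, 2 mM MgCl2. Kd came from double-referenced sensorgrams.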

[18] = Solubility of the compound in DSPC:cholesterol:DSPE-PEG2000-Mal:DOPE-Rho lipid mixture at 250 uM; format: physicochemical
How it was run: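 Compound added at 250 µM drug to the initial liposome lipid mixture (10 mM total lipid); precipitation and UV-visible absorbance above 300 nm assessed after encapsulation, removal of unencapsulated material and extraction with 1% w/v SDS in RPMI-A.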

[19] = Plasmodium berghei, HepG2A16, read-out: IC50

| SMILES | IC50 (Plasmodium falciparum [1]) [nM] | IC50 (Plasmodium falciparum [2]) [nM] | viability at 0.25 mg/ml [3] [%] | fold induction at 0.25 mg/ml [4] | viability at 0.25 mg/ml [5] [%] | fold induction at 0.25 mg/ml [6] | viability at 0.031 mg/ml [7] [%] | viability at 0.016 mg/ml [8] [%] | viability at 0.016 mg/ml [9] [%] | viability at 0.004 mg/ml [10] [%] | fold induction at 0.004 mg/ml [11] | viability at 0.002 mg/ml [12] [%] | viability at 0.001 mg/ml [13] [%] | inhibition in vivo at 50 mg/kg/day (Plasmodium berghei [14]) [%] | MSD (Plasmodium berghei [15]) [days] | IC50 (Plasmodium berghei [16]) | Activity (Plasmodium falciparum [17]) | solubility [18] | inhibition (Plasmodium berghei [14]) | IC50 (Plasmodium berghei [16]; [19]) [nM] |
| --- | --- | --- | --- | --- | --- | --- | --- | --- | --- | --- | --- | --- | --- | --- | --- | --- | --- | --- | --- | --- |
| COc1ccccc1N1CCN(CCC(O)c2ccc(F)c3ccccc23)CC1 (stereo unspecified) | 410 | 280 | 147 | 0.3 | 115 | 0.4 | 58.4 | 63 | 92.4 | 102 | 0.8 | 102 | 70.5 | ≤ 50 | 10 | Not Active | inactive | Insoluble |  |  |
| Oc1ccc(C(O)CCN2CC=C(c3ccc(F)cc3)CC2)cc1 (stereo unspecified) |  |  |  |  |  |  | 105 | 94.8 | 120 | 112 | 0.5 | 112 | 87.9 |  |  | Not Active |  |  |  |  |
| OC(CCN1CCN(C(c2ccccc2)c2ccccc2)CC1)c1ccc(F)c(F)c1 (stereo unspecified) |  |  |  |  |  |  | 20.7 | 36.7 | 94.9 | 87.6 | 0.9 | 92.2 | 110 |  | 9 | Not Active |  | Insoluble | inactive |  |
| OC(CCN1CCN(C(c2ccccc2)c2ccccc2)CC1)c1ccc(F)c2ccccc12 (stereo unspecified) | 170 | 100 |  |  |  |  | 107 | 86.3 | 99.6 | 111 | 0.8 | 114 | 81 |  | 9 |  | inactive | Insoluble | inactive | 5420 |
| N#Cc1ccc(N2CCC(NCCC(O)c3ccc(F)c4ccccc34)CC2)c(Cl)c1 (stereo unspecified) | 170 | 120 |  |  |  |  | 42.2 | 36.8 | 38.5 | 169 | 0.5 | 148 | 130 | ≤ 50 | 10 |  | inactive |  |  | 3410 |
| N#Cc1ccc(N2CCC(NCCC(O)c3ccc(F)c4ccccc34)CC2)c(Br)c1 (stereo unspecified) | 150 | 120 |  |  |  |  | 19.4 | 18.6 | 80.2 | 97.5 | 0.9 | 65.3 | 104 | ≤ 50 | 10 |  | inactive |  |  |  |
| COc1ccccc1N1CCN(CCC(O)c2ccc(F)cc2)CC1 (stereo in doubt; 66) | 7260 | 6320 | 98.8 | 1.1 | 90.4 | 1 | 116 | 108 | 82.8 | 93.1 | 1 | 80.7 | 110 | 96.4 | 12 | Not Active |  | Insoluble |  |  |
| COc1ccccc1C1=CCN(CCC(O)c2ccc(F)c3ccccc23)CC1 (stereo unspecified) | 230 | 150 | 233 | 0.1 | 182 | 0.2 | 47.2 | 50.6 | 84 | 91.1 | 0.8 | 101 | 81.7 |  |  | Not Active |  | Insoluble |  |  |
| N#Cc1ccc(N2CCC(NCCC(O)c3ccc(F)c4ccccc34)CC2)c(C(F)(F)F)c1 (stereo in doubt; 72) | 120 | 80 |  |  |  |  | 30.2 | 28.3 | 36.3 | 136 | 0.7 | 136 | 132 | 80.4 | 10 |  |  | Soluble |  | 2700 |
